RBBP9 inhibitor = inhibitors of human serine hydrolase RBBP9; O75884; recombinant RBBP9, FP-Rh probe fluorescence polarization; inhibition, % at 7.94 µM; 220,000 compounds, 0.2% hits; AID 1515;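 active means inhibition above the campaign mean of all tested compounds plus 3 SD, cut at about 14% in these data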;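 further: plate controls were DMSO wells with RBBP9 for no effect and wells lacking RBBP9 protein for full effect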
Target sequence (O75884 whole entry, looked up): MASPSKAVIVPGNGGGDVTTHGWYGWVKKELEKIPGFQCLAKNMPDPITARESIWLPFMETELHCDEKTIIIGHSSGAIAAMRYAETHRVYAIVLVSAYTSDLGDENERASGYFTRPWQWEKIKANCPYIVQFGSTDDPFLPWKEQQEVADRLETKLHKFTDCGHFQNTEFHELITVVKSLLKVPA
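system = RBBP9 protein | input = RBBP9 at 2.5 µM in dispensed solution, before mixing | measured by = fluorescence polarization (mP), excitation 525 nm, emission 598 nm | incubation = enzyme-compound preincubation 30 min, then probe labeling 45 min, 25 °C | buffer or medium = Tris-NaCl-Pluronic buffer, pH 8.0 | compound = single dose 7.94 µM | also added = FP-Rh probe, 375 nM dispensing solution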
zVAD death inh = blocks zVAD induced death of L929 cells. L929 zVAD necroptosis rescue, ATP luminescence, 24 h; with zVAD 60 µM. viability rescue, % at 10 µM. 220,000 compounds, 0.38% hits;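 active means activation, scaled between plate controls, above about 75%, limit read from the data; inactive means activation under that limit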;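 further: 0% = zVAD with DMSO and 100% = DMSO alone without zVAD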
Wee1 degr inh = human Wee1 degradation inhibition, primary screen; P30291; HeLa Luc-Wee1K328M stability, luciferase luminescence; 100% = proteasome inhibitor MG132 effect; reporter increase, % at 5 µM; 220,000 compounds, 1.2% hits;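 active means activation above the mean of all tested compounds plus 3 SD, set per screening run, cut at about 8.8% in these data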;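 further: cells exposed to compound for 20 h before luminescence read; 0% = DMSO alone and 100% = MG132 at 30 µM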
Calpain2 inh = inhibitors of pig calpain II; inhibition, % at 16 µM; purified calpain II, fluorogenic peptide substrate, 30 min; AID 1236; 220,000 compounds, 0.37% hits;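 active means inhibition above about 50%, limit read from the data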
TNF death inh = blocks TNF-alpha induced death of Jurkat FADD-/- cells. 220,000 compounds, 0.068% hits. AID 463075. activation (protection from cell death), % at 10 µM. Jurkat FADD-/- TNF necroptosis rescue, ATP luminescence, 24 h; 0 = TNF only, 100 = no-TNF cells;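 active means activation, meaning protection from cell death, of at least 50% relative to plate controls; inactive means activation below 50%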;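 further: necroptosis triggered by 40 ng/mL TNF-alpha added together with compound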
Pf gametocyte = kills late stage P. falciparum gametocytes. P. falciparum stage V gametocytes, ATP luminescence, 24 h. inhibition, % at 10.9 µM. 150,000 compounds, 0.065% hits. AID 743093;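 active means inhibition above the mean plus 3 SD of compounds within the control limits, set per campaign, cut at about 38% in these data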;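 further: 0% = DMSO wells and 100% = medium only without gametocytes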
Wee1 stab conf = confirmation of human Wee1 degradation inhibitors. activation, % at 5 µM. HeLa Luc-Wee1K328M degradation, luminescence; vehicle 0%, proteasome-blocked wells 100%. 1,100 compounds, 4% hits. AID 1410. shares compounds with Wee1 degr inh; in the data active means activation above about 8.9%
zVAD necrop conf = confirmed blocker of zVAD induced death in L929 cells; L929 zVAD-induced necroptosis rescue, ATP luminescence, 24 h; activation (protection from necroptosis), % at 10 µM; shares compounds with zVAD death inh; 760 compounds, 16% hits;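 active means mean protection from necroptosis of at least 50% over duplicate tests; inactive means mean protection below 50%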;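 further: 0% = cells with zVAD alone and 100% = vehicle cells without zVAD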
RBBP9 inh conf = human RBBP9 inhibition, confirmation. shares compounds with RBBP9 inhibitor. recombinant RBBP9, FP-Rh probe fluorescence polarization. inhibition, % at 7.94 µM. 410 compounds, 36% hits. AID 1537;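 active means inhibition above the hit cutoff derived for the primary screen, cut at about 15% in these data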;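 further: 0% = RBBP9 with DMSO and 100% = wells lacking RBBP9 protein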
* = called active by the depositor; · = not tested or not shown. Most compounds without a hit are left out; they make up all but 2.1% or so of the library.

SMILES	RBBP9 inhibitor	zVAD death inh	Wee1 degr inh	Calpain2 inh	TNF death inh	Pf gametocyte	zVAD necrop conf	others
O=C(CCNS(=O)(=O)c1ccc(Br)cc1)NC1CCCCC1	1.0	-0.4	3.8	32.8	0.8	·	·
C=C(C)C(=O)N1CC2(CC(c3cccc(NC(=O)/C(C)=C\C)c3)=NO2)C[C@H]1C(N)=O (stereo partly drawn)	·	-0.2	·	-30.0	3.2	·	·
CCC(=O)Oc1ccc(-c2cnc3ccccc3n2)cc1	-1.9	89.2*	2.0	9.1	-3.0	18.3	39.3
Cc1ccc2c(c1)C(=C(C#N)C#N)C(=O)N2CCN1CCOCC1	-3.2	88.5*	-2.7	-7.2	1.2	5.0	1.0
CCC(NC(=O)CCl)c1ccc(C)cc1 (stereo not drawn)	-1.7	76.6*	0.2	5.5	18.6	7.7	1.5
C#CCOC(=O)Nc1ccc(=O)n(Cc2c(Cl)cccc2Cl)c1	4.2	0.2	-1.8	-38.6	-3.4	13.8	·
Cc1ccc(-c2nnc(SCC(=O)N3CCCC3)o2)cc1	-6.3	0.2	-0.7	-40.4	-4.0	·	·
O=c1sc2ccccc2n1Cc1ccccc1	0.6	4.2	-1.9	14.2	1.1	-5.2	·
CCCCNC(=O)c1c[nH]c2ccc(S(=O)(=O)N3CCOCC3)cc2c1=O	-2.8	6.9	-2.5	-19.1	0.8	-21.6	·
O=C(CSc1nc(O)c(C2CCCCC2)c(=O)[nH]1)N1CCOCC1	0.5	1.9	-3.7	-9.8	-0.6	-3.3	·
C(=C\c1nnc2c3ccccc3ncn12)/c1ccccc1	-6.8	3.9	12.2*	-39.8	-3.2	-12.9	·	Wee1 stab conf=8.2
O=c1[nH]c2ccccc2nc1/C=C(\O)c1cccs1	-8.5	67.8	15.7*	-34.9	-2.0	3.5	·	Wee1 stab conf=9.6*
O=[N+]([O-])c1ccc(Sc2cccc[n+]2[O-])c2nonc12	19.4*	-3.7	40.0*	22.3	-32.8	-30.3	·	Wee1 stab conf=43.0*;RBBP9 inh conf=49.6*
O=C(CSc1nnnn1-c1ccc(O)cc1)Nc1cccc(S(=O)(=O)N2CCCC2)c1	-11.1	88.0*	2.9	4.6	2.3	18.1	89.2*
NC(=O)COc1ccc2oc(-c3ccccc3)cc(=O)c2c1	-3.2	81.2*	13.7*	-257.1	-1.5	-8.9	26.2	Wee1 stab conf=3.5
O=C(CCCC(=O)OCC(Cl)=C(Cl)Cl)Nc1ccc(F)cc1	-8.7	2.5	1.6	-1.4	3.3	30.4	·
CC(=O)Nc1cccc(-c2csc(Nc3ncccn3)n2)c1	-10.7	79.8*	13.3*	12.6	6.1	·	4.6	Wee1 stab conf=5.2
O=C1NCC(O)=C1C=Nc1ccccc1O	-2.9	76.5*	-0.1	-0.3	13.7	-5.8	6.8
COC(=O)c1ccc(NC(=O)CNC(=O)C2CCCCC2)cc1	-3.5	1.1	-2.1	5.4	-0.3	-28.4	·
Cc1c(/C(O)=C2\C(=O)C(=O)N(CCCN(C)C)C2c2ccco2)cnn1-c1ccccc1 (stereo not drawn)	·	·	·	·	·	8.0	·
FC(F)(F)c1cnc2c(-c3ccccc3)n[nH]c2c1	-8.5	76.5*	1.0	-97.5	3.6	0.8	17.1
O=C(Nc1nccs1)c1cccc(NC(=O)C(F)(F)F)c1	-4.4	97.0*	-1.0	4.4	15.1	9.0	46.6
O=C(Nc1ccc2c(c1)OCO2)Nc1ccc(Br)cn1	0.5	78.6*	1.4	15.4	8.4	8.2	0.8
O=C(CC(=O)c1ccccc1O)c1cccc(F)c1	1.0	0.3	10.9*	37.4	-6.1	·	·	Wee1 stab conf=4.5
Oc1ccccc1C1Nc2cccc3cccc(c23)N1	-1.1	0.4	-1.2	-272.1	-10.9	-44.8	·
SMILES	RBBP9 inhibitor	zVAD death inh	Wee1 degr inh	Calpain2 inh	TNF death inh	Pf gametocyte	zVAD necrop conf	others
O=C(Nc1ccncc1)c1ccc(Cl)c(Cl)c1	·	·	·	·	·	-12.7	·
Cc1ccc(Nc2cc(C)nn2-c2nc(C)cc(=O)[nH]2)cc1	1.7	77.7*	128.8*	23.3	9.2	·	52.5*	Wee1 stab conf=122.7*
CCOC(=O)C1CCCN(c2c(NCCc3ccccc3)c(=O)c2=O)C1 (stereo not drawn)	-1.0	-0.1	1.0	-3.5	2.4	20.4	·
C=CCN1C(=O)CC(C(=O)NC)SC1=Nc1ccc(C(=O)OCC)cc1 (stereo not drawn)	-2.1	0.4	0.3	-7.2	-0.5	·	·
C(=N\Nc1nc2ccccc2[nH]1)/c1ccc2c(c1)OCCO2	0.8	81.7*	11.4*	8.4	3.2	0.8	7.3	Wee1 stab conf=-0.2
C(=N\Nc1nc2ccccc2s1)/c1ccco1	-1.6	93.9*	11.9*	1.0	17.4	·	48.7	Wee1 stab conf=2.7
C/C(=N\NS(=O)(=O)c1ccccc1)c1ccc2c(c1)OCO2	3.9	2.4	-1.6	1.6	0.8	·	·
C[C@H](CO)N1C[C@H](C)[C@@H](CN(C)S(=O)(=O)c2ccc(F)cc2)Oc2ccc(NC(=O)Cc3ccccc3)cc2C1=O	·	·	·	·	·	18.6	·
Oc1ccc(-c2csc(Nc3ncccn3)n2)c(O)c1	-7.3	81.3*	6.2	-22.4	9.4	0.1	48.1
CC(C)(O)C#Cc1ccc(C(=O)NCc2cccs2)s1	-8.3	1.8	-1.9	2.6	-0.3	·	·
C=CCc1ccc(OCC(O)CO)c(OC)c1 (stereo not drawn)	-0.8	1.1	0.1	-19.2	0.8	16.5	·
COc1ccc(N(CC(=O)Nc2c(C)n(C)n(-c3ccccc3)c2=O)S(=O)(=O)c2ccc(C)cc2)cc1	2.4	2.7	-4.0	-29.0	0.3	-1.0	·
CCCc1cc(C(=O)Nc2nccs2)cs1	2.3	98.6*	1.3	4.7	38.3	3.9	80.3*
N#CCCN(Cc1ccccc1)C(=S)Nc1ccccc1	-6.1	0.2	2.6	-17.3	0.6	-3.5	·
C#CCOCCOCCOCCNc1nc(N2CCN(C(=O)Cn3cc(CC(C)O)nn3)CC2)nc(N2CCN(C(=O)[C@H](CCCCN)n3cc(CC(C)O)nn3)CC2)n1 (stereo partly drawn)	·	·	·	·	·	-29.0	·
O=C(C1CC1)N1CCc2cc(Br)cc(S(=O)(=O)N3CCCCCC3)c21	-0.7	-0.1	-1.1	14.6	2.6	·	·
COc1ncccc1-c1nnn(-c2ccccc2)n1	-0.5	-0.7	3.7	7.6	-1.5	7.8	·
COc1ccc(CCNC(=O)C2CCN(S(=O)(=O)c3ccc(C)cc3)CC2)cc1	·	·	·	·	·	11.3	·
